Assay results as given in ChEMBL document CHEMBL1811815, “Synthesis of new pyrazole derivatives and their anticancer evaluation” (2010).

What was measured:
NCI-H522 = assay: Anticancer activity against human NCI-H522 cells assessed as cell growth at 10^-5 M after 48 hrs by sulforhodamine B assay relative to control; conditions: NCI-H522, 48 h
DU-145 [1] = assay: Anticancer activity against human DU145 cells assessed as cell growth at 10^-5 M after 48 hrs by sulforhodamine B assay relative to control; conditions: DU-145, 48 h
ACHN = assay: Anticancer activity against human ACHN cells assessed as cell growth at 10^-5 M after 48 hrs by sulforhodamine B assay relative to control
HOP-92 = assay: Anticancer activity against human HOP92 cells assessed as cell growth at 10^-5 M after 48 hrs by sulforhodamine B assay relative to control; conditions: HOP-92, 48 h
UACC-62 = assay: Anticancer activity against human UACC62 cells assessed as cell growth at 10^-5 M after 48 hrs by sulforhodamine B assay relative to control; conditions: UACC-62, 48 h
MOLT-4 = assay: Anticancer activity against human MOLT4 cells assessed as cell growth at 10^-5 M after 48 hrs by sulforhodamine B assay relative to control; conditions: MOLT-4, 48 h
[2] = Growth inhibition of human Hs 578T cells after 48 hrs by sulforhodamine B assay; type: functional
Procedure, shortened: (§1)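 NCI five-dose assay using 10-fold serial dilutions from 10^-8 to 10^-4 M, compound in DMSO. Cells exposed 48 h at 37 °C, 5% CO2, 100% humidity. Protein measured by sulforhodamine B staining at 515 nm, with time-zero, control and treated readings. GI50 is the concentration where [(Ti−Tz)/(C−Tz)]×100 = 50. It is reported as greater or less than the range bounds when not reached.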

NCI-H23 = assay: Growth inhibition of human NCI-H23 cells after 48 hrs by sulforhodamine B assay; type: functional; conditions: NCI-H23, 48 h
Procedure, shortened: as §1

UO-31 = assay: Growth inhibition of human UO31 cells after 48 hrs by sulforhodamine B assay; type: functional; conditions: UO-31, 48 h
Procedure, shortened: as §1

LOX IMVI = assay: Growth inhibition of human LOXIMVI cells after 48 hrs by sulforhodamine B assay; type: functional
Procedure, shortened: as §1

Malme-3M = assay: Growth inhibition of human MALME-3M cells after 48 hrs by sulforhodamine B assay; type: functional
Procedure, shortened: as §1

OVCAR-3 = assay: Growth inhibition of human OVCAR3 cells after 48 hrs by sulforhodamine B assay; type: functional; conditions: OVCAR-3, 48 h
Procedure, shortened: as §1

SF-539 = assay: Growth inhibition of human SF539 cells after 48 hrs by sulforhodamine B assay; type: functional; conditions: SF-539, 48 h
Procedure, shortened: as §1

DU-145 [3] = assay: Growth inhibition of human DU145 cells after 48 hrs by sulforhodamine B assay; type: functional; conditions: DU-145, 48 h
Procedure, shortened: as §1

NCI/ADR-RES = assay: Growth inhibition of human NCI/ADR-RES cells after 48 hrs by sulforhodamine B assay; type: functional
Procedure, shortened: as §1

A549 = assay: Growth inhibition of human A549 cells after 48 hrs by sulforhodamine B assay; type: functional; conditions: A549, 48 h
Procedure, shortened: as §1

786-0 = assay: Growth inhibition of human 786-0 cells after 48 hrs by sulforhodamine B assay; type: functional; conditions: 786-0, 48 h
Procedure, shortened: as §1

HCT-116 [4] = assay: Anticancer activity against human HCT116 cells assessed as cell growth at 10^-5 M after 48 hrs by sulforhodamine B assay relative to control; conditions: HCT-116, 48 h
OVCAR-4 = assay: Growth inhibition of human OVCAR4 cells after 48 hrs by sulforhodamine B assay; type: functional; conditions: OVCAR-4, 48 h
Procedure, shortened: as §1

SR = assay: Growth inhibition of human SR cells after 48 hrs by sulforhodamine B assay; type: functional
Procedure, shortened: as §1

SF-295 = assay: Growth inhibition of human SF295 cells after 48 hrs by sulforhodamine B assay; type: functional; conditions: SF-295, 48 h
Procedure, shortened: as §1

RXF 393 = assay: Growth inhibition of human RXF393 cells after 48 hrs by sulforhodamine B assay; type: functional; conditions: RXF 393, 48 h
Procedure, shortened: as §1

HCT-116 [5] = assay: Growth inhibition of human HCT116 cells after 48 hrs by sulforhodamine B assay; type: functional; conditions: HCT-116, 48 h
Procedure, shortened: as §1

SNB-75 = assay: Growth inhibition of human SNB75 cells after 48 hrs by sulforhodamine B assay; type: functional; conditions: SNB-75, 48 h
Procedure, shortened: as §1

TK-10 = assay: Anticancer activity against human TK10 cells assessed as cell growth at 10^-5 M after 48 hrs by sulforhodamine B assay relative to control; conditions: TK-10, 48 h
MDA-MB-231 = assay: Growth inhibition of human MDA-MB-231 cells after 48 hrs by sulforhodamine B assay; type: functional; conditions: MDA-MB-231, 48 h
Procedure, shortened: as §1

OVCAR-8 = assay: Growth inhibition of human OVCAR8 cells after 48 hrs by sulforhodamine B assay; type: functional; conditions: OVCAR-8, 48 h
Procedure, shortened: as §1

SK-OV-3 = assay: Growth inhibition of human SKOV3 cells after 48 hrs by sulforhodamine B assay; type: functional; conditions: SK-OV-3, 48 h
Procedure, shortened: as §1

NCI-H322M = assay: Growth inhibition of human NCI-H322M cells after 48 hrs by sulforhodamine B assay; type: functional
Procedure, shortened: as §1

MDA-MB-435 = assay: Anticancer activity against human MDA-MB-435 cells assessed as cell growth at 10^-5 M after 48 hrs by sulforhodamine B assay relative to control; conditions: MDA-MB-435, 48 h
CAKI-1 = assay: Anticancer activity against human Caki1 cells assessed as cell growth at 10^-5 M after 48 hrs by sulforhodamine B assay relative to control; conditions: CAKI-1, 48 h
[6] = read-out: pLC50 (the source's name) (converted)

## Cc1ccc(NC(=S)NC(=O)c2cnn(C)c2)cc1
NCI-H522
  growth, % of control at 10 µM: 62.5%

## Cc1cs/c(=N\C(=O)c2cnn(C)c2)n1-c1ccccc1
DU-145 [1]
  growth, % of control at 10 µM: 1.6%
ACHN
  growth, % of control at 10 µM: -15.7%

## Cc1cs/c(=N\C(=O)c2cnn(C)c2)n1-c1ccc(Cl)cc1
DU-145 [1]
  growth, % of control at 10 µM: 0.3%
ACHN
  growth, % of control at 10 µM: -11.8%

## COc1ccc(NC(=S)NC(=O)c2cnn(C)c2)cc1
HOP-92
  growth, % of control at 10 µM: 68.7%

## Cn1cc(C(=O)NC(=S)Nc2ccc(Cl)cc2Cl)cn1
UACC-62
  growth, % of control at 10 µM: 79.7%

## Cc1cccc(C)c1NC(=S)NC(=O)c1cnn(C)c1
MOLT-4
  growth, % of control at 10 µM: 40.5%

## Cn1cc(C(=O)NC(=S)Nc2ccc(Cl)cc2)cn1
NCI-H522
  growth, % of control at 10 µM: 47.2%

## O=C(NC(=S)Nc1cc(-c2ccc(Br)cc2)n[nH]1)c1ccccc1
[2]
  GI50: 2.75 µM
[2]; [6]
  CC50: > 100 µM
[2]; read-out: pTGI (converted)
  TGI: 33.9 µM
NCI-H23
  GI50: 9.33 µM
NCI-H23; read-out: pLC50 (converted)
  CC50: > 100 µM
NCI-H23; read-out: pTGI (converted)
  TGI: 50.1 µM
UO-31
  GI50: 4.07 µM
UO-31; [6]
  CC50: 85.1 µM
UO-31; read-out: pTGI (converted)
  TGI: 21.4 µM
LOX IMVI
  GI50: 5.5 µM
LOX IMVI; [6]
  CC50: > 100 µM
LOX IMVI; read-out: pTGI
  TGI: > 100 µM
Malme-3M
  GI50: 6.61 µM
Malme-3M; [6]
  CC50: > 100 µM
Malme-3M; read-out: pTGI (converted)
  TGI: 91.2 µM
OVCAR-3
  GI50: 5.01 µM
OVCAR-3; [6]
  CC50: 70.8 µM
OVCAR-3; read-out: pTGI (converted)
  TGI: 20.4 µM
SF-539
  GI50: 3.39 µM
SF-539; [6]
  CC50: > 100 µM
SF-539; read-out: pTGI
  TGI: > 100 µM
DU-145 [3]
  GI50: 9.33 µM
DU-145 [3]; [6]
  CC50: > 100 µM
DU-145 [3]; read-out: pTGI
  TGI: > 100 µM
NCI/ADR-RES
  GI50: 4.9 µM
NCI/ADR-RES; [6]
  CC50: > 100 µM
NCI/ADR-RES; read-out: pTGI (converted)
  TGI: 63.1 µM
A549
  GI50: 2.34 µM
A549; [6]
  CC50: 79.4 µM
A549; read-out: pTGI (converted)
  TGI: 14.1 µM
NCI-H522
  growth, % of control at 10 µM: 8.9%
786-0
  GI50: 3.24 µM
786-0; [6]
  CC50: 47.9 µM
786-0; read-out: pTGI (converted)
  TGI: 11.7 µM
HCT-116 [4]
  growth, % of control at 10 µM: 1%
OVCAR-4
  GI50: 4.27 µM
OVCAR-4; [6]
  CC50: > 100 µM
OVCAR-4; read-out: pTGI (converted)
  TGI: 24 µM
SR
  GI50: 11.7 µM
SR; [6]
  CC50: > 100 µM
SR; read-out: pTGI (converted)
  TGI: 40.7 µM
SF-295
  GI50: 9.77 µM
SF-295; [6]
  CC50: > 100 µM
SF-295; read-out: pTGI (converted)
  TGI: 36.3 µM
RXF 393
  GI50: 3.16 µM
RXF 393; [6]
  CC50: 47.9 µM
RXF 393; read-out: pTGI (converted)
  TGI: 15.1 µM
HCT-116 [5]
  GI50: 1.78 µM
HCT-116 [5]; [6]
  CC50: 24.5 µM
HCT-116 [5]; read-out: pTGI (converted)
  TGI: 4.79 µM
SNB-75
  GI50: 6.17 µM
SNB-75; [6]
  CC50: 89.1 µM
SNB-75; read-out: pTGI (converted)
  TGI: 26.9 µM
TK-10
  growth, % of control at 10 µM: -19.9%
MDA-MB-231
  GI50: 3.8 µM
MDA-MB-231; [6]
  CC50: > 100 µM
MDA-MB-231; read-out: pTGI (converted)
  TGI: 22.4 µM
OVCAR-8
  GI50: 4.68 µM
OVCAR-8; [6]
  CC50: 69.2 µM
OVCAR-8; read-out: pTGI (converted)
  TGI: 20.9 µM
SK-OV-3
  GI50: 7.24 µM
SK-OV-3; [6]
  CC50: 52.5 µM
SK-OV-3; read-out: pTGI (converted)
  TGI: 21.9 µM
NCI-H322M
  GI50: 4.47 µM
NCI-H322M; [6]
  CC50: > 100 µM
NCI-H322M; read-out: pTGI (converted)
  TGI: 44.7 µM

## Cc1cc(NC(=S)NC(=O)c2ccccc2)n(-c2ccccc2)n1
MDA-MB-435
  growth, % of control at 10 µM: 22.6%

## Cn1cc(C(=O)NC(=S)Nc2c(Cl)cccc2Cl)cn1
CAKI-1
  growth, % of control at 10 µM: 69.7%
